{"source": "paper PMC4416029", "about": "(Behavioural Pharmacology, 2015)", "key": {"[1]": {"test_system": "Line 66 (L66) tau transgenic mice", "assay": "RotaRod motor performance and motor learning, L66 mice", "assay_type": "in vivo, mouse", "summary_of_the_method": "(§1)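 On a four-lane rat RotaRod, pretreatment trials in week 1 were used for cohort matching. Mice then received 2 weeks of daily oral dosing (Monday–Sunday, 08.00–10.00 h): L66 at 5, 15 or 45 mg/kg, WT at 45 mg/kg only. Post-treatment training in week 4 continued dosing 1 h before the first trial. Time to fall was recorded over 12 trials. Learning was scored as trial 12 minus trial 1, and memory as pretreatment versus post-treatment trial 1.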"}, "[2]": {"molecular_target": "aggregated tau in L66 (Homo sapiens, UniProt P10636, G652D/P618S)", "sequence (P10636 1-441 isoform P10636-8 P301S/G335D)": "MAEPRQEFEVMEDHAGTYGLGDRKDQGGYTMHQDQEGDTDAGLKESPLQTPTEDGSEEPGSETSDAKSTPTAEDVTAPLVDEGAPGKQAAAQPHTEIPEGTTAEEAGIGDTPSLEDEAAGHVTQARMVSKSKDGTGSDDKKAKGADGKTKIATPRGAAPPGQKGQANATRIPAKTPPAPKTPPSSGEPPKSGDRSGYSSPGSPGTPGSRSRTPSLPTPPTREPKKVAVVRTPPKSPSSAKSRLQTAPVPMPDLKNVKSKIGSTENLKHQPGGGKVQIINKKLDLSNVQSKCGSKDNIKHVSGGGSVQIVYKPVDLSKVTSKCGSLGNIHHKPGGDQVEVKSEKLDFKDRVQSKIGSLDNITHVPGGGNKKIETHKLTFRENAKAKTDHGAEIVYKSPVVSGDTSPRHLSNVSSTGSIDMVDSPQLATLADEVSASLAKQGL", "assay": "Immunohistochemical counts of tau-reactive neurons", "assay_type": "in vivo, mouse", "conditions": "L66 heterozygous, 8–9 months, MTC 45 mg/kg (35.1 mg MT/kg), 3 weeks", "summary_of_the_method": "(§2)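 Separate histology cohorts were killed by Euthatal overdose 1 h after the last dose. Brains were removed, paraformaldehyde-fixed and paraffin-embedded. Sixteen 3-μm sections per brain were stained together with WT, L1 and L66 controls, using mAb 7/51 (hybridoma supernatant 1:300) with HRP anti-mouse detection and haematoxylin counterstain. Tau-reactive neurons were counted by region, expressed as ln(count+1) and as percentage reduction versus zero dose.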"}, "[3]": {"test_system": "Alzheimer's disease patients", "conditions": "AD of mild or moderate severity, 24 weeks; ref Wischik et al., 2015; cited from earlier work"}, "[4]": {"molecular_target": "aggregated tau in Line 1 (Homo sapiens, UniProt P10636)", "sequence (P10636 613-707)": "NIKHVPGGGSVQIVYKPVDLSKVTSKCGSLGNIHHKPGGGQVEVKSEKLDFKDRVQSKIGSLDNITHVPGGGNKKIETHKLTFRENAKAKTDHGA", "assay": "Immunohistochemical counts of tau-reactive neurons", "assay_type": "in vivo, mouse", "conditions": "L1 mice, 45 mg/kg oral, 19 days", "summary_of_the_method": "as §2"}, "[5]": {"assay": "Body weight during 19-day treatment, L66 and WT mice", "assay_type": "in vivo, mouse", "conditions": "5–45 mg/kg oral, 19 days, LMTX in this case LMTB"}, "[6]": {"assay": "Measurement of methylthioninium levels in the brain of L66 mice", "assay_type": "in vivo, mouse"}, "[7]": {"test_system": "Line 1 (L1) tau transgenic mice", "assay": "Problem-solving task in the water maze", "assay_type": "in vivo, mouse", "summary_of_the_method": "(§3)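 Mice aged 5 months (L1 and WT) received 15 or 45 mg/kg by oral gavage for 5 weeks (Monday–Friday), with dosing continued during testing 1 h before the first trial. Cued training lasted 4 days at 4 trials/day in a 1.5 m pool with water at 21±1°C, curtains drawn and a flagged platform moved daily among 20 sites. Each trial allowed 60 s, with a 2 s stay and a 10-min intertrial interval. Path length and swim speed were video-tracked.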"}, "[8]": {"test_system": "mitochondrial β-oxidation", "conditions": "ref Visarius et al., 1997; cited from earlier work"}, "[9]": {"test_system": "wild-type (WT) control mice", "assay": "RotaRod motor performance, WT mice", "assay_type": "in vivo, mouse", "conditions": "45 mg/kg oral", "summary_of_the_method": "as §1"}, "[10]": {"test_system": "L1 mice", "assay": "Behavioural reactions observed on treatment, L1 histology cohorts", "assay_type": "in vivo, mouse", "conditions": "75 mg/kg oral, transient"}, "[11]": {"test_system": "wild-type (WT) control mice", "assay": "Visible platform task in the water maze, WT mice", "assay_type": "in vivo, mouse", "summary_of_the_method": "as §3"}, "[12]": {"assay": "Body weight over 8 weeks of oral treatment, L1 and WT mice", "assay_type": "in vivo, mouse", "conditions": "over 8 weeks of oral administration; identical in WT and L1 cohorts; drug exposure did not differ from vehicle"}}, "data": [{"substance": "3,7-bis(dimethylamino)phenothiazin-5-ylium chloride [MTC]", "values": [{"measurement": "effect on post-treatment RotaRod performance vs vehicle", "setting": "[1]; 5 mg/kg oral", "value": "significant benefit"}, {"measurement": "effect on post-treatment RotaRod performance vs vehicle", "setting": "[1]; 15 mg/kg oral", "value": "significant benefit"}, {"measurement": "effect on motor learning (difference between trial 1 and trial 12)", "setting": "[1]; all doses (5, 15, 45 mg/kg)", "value": "full recovery of motor learning"}, {"measurement": "lowest effective dose, correction of motor learning on RotaRod", "setting": "[1]; oral, 19 days (5 mg/kg of compound)", "value": 4, "unit": "mg MT/kg"}, {"measurement": "percentage reduction in counts compared with zero dose, mean over region", "setting": "[2]", "value": 44, "unit": "%"}, {"measurement": "minimum effective dose at clinical and molecular imaging endpoints", "setting": "[3]", "value": 138, "unit": "mg MT/day"}, {"measurement": "reduction in tau-reactive neurons, subiculum", "setting": "[4]", "value": 83, "unit": "%"}, {"measurement": "effect on body weight compared with vehicle controls", "setting": "[5]", "value": "dose-dependent weight loss"}, {"measurement": "brain MT concentration with evidence of plateauing of RotaRod performance", "setting": "[6]; 5 or 15 mg/kg, LMTX in this case LMTB", "value": 0.6, "unit": "mmol/L"}, {"measurement": "mean brain concentration of total MT", "setting": "[6]; lowest effective dose (4 mg MT/kg), oral", "value": "150 ± 10", "unit": "nM"}, {"measurement": "effect on swim speed", "setting": "[7]; L1 and WT mice, 15 and 45 mg/kg oral, visible platform task", "value": "did not alter the velocity"}, {"measurement": "effect on mean number of trials to criterion (three spatial problems)", "setting": "[7]; L1 mice, 15 mg/kg oral", "value": "longer training required to meet criterion"}, {"measurement": "effect on mean number of trials to criterion (three spatial problems)", "setting": "[7]; L1 mice, 45 mg/kg oral", "value": "impairment was reversed"}, {"measurement": "effect on path length to visible platform", "setting": "[7]; L1 mice, 15 and 45 mg/kg oral, 4 days cued training", "value": "No drug effect"}, {"measurement": "dose required to produce benefit in spatial problem-solving water maze task", "setting": "[7]; L1 mice, oral, 8 weeks, dose as weight of compound", "value": 45, "unit": "mg/kg"}, {"measurement": "concentration for enhancement of mitochondrial β-oxidation", "setting": "[8]", "value": 0.3, "unit": "µmol/L"}, {"measurement": "effect on post-treatment RotaRod performance vs vehicle", "setting": "[9]", "value": "did not affect the performance"}, {"measurement": "behavioural reactions", "setting": "[10]", "value": "hunched posture, low activity, piloerection"}, {"measurement": "effect on path length to visible platform", "setting": "[11]; 15 mg/kg oral", "value": "improvement"}, {"measurement": "effect on path length to visible platform", "setting": "[11]; 45 mg/kg oral", "value": "did not differ from controls"}, {"measurement": "weight loss", "setting": "[12]", "value": "15–20%"}]}]}
